Laboratory results as given in ChEMBL document CHEMBL1140226, “Development of novel G-protein-coupled receptor 54 agonists with resistance to degradation by matrix metalloproteinase” (J Med Chem, 2008).

Key:
[1] = Stability in mouse serum assessed as half life; assay type: ADME, cell-free
Method in brief: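 Peptides were incubated in murine serum and the half-life was determined.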

[2] = target: 72 kDa type IV collagenase (Homo sapiens) (UniProt P08253); assay: Inhibition of MMP2 at 10 uM by fluorimetric assay; parameters: scale not given: the % may be the effect or the level left
[3] = target: Matrix metalloproteinase-9 (Homo sapiens) (UniProt P14780); assay: Inhibition of MMP9 at 10 uM by fluorimetric assay; parameters: scale not given: the % may be the effect or the level left
KiSS-1 receptor [4] = target: T1, KiSS-1 receptor (Homo sapiens, UniProt Q969F8); assay: Displacement of [125I]kisspeptin-15 from human GPR54 expressed in CHO cell membrane; assay type: cell membranes
KiSS-1 receptor [5] = target: T1, KiSS-1 receptor; assay: Ratio of IC50 of compound to IC50 of kisspeptin-10 for human GPR54
KiSS-1 receptor [6] = target: T1, KiSS-1 receptor; assay: Agonist activity at human GPR54 expressed in CHO cells assessed as effect on kisspeptin-10-induced response by FLIPR assay; assay type: functional, cell-based
Serum = assay: Stability in mouse serum within 1 hr; assay type: ADME, cell-free

Sequence of Matrix metalloproteinase-9 (Homo sapiens) (P14780 whole entry): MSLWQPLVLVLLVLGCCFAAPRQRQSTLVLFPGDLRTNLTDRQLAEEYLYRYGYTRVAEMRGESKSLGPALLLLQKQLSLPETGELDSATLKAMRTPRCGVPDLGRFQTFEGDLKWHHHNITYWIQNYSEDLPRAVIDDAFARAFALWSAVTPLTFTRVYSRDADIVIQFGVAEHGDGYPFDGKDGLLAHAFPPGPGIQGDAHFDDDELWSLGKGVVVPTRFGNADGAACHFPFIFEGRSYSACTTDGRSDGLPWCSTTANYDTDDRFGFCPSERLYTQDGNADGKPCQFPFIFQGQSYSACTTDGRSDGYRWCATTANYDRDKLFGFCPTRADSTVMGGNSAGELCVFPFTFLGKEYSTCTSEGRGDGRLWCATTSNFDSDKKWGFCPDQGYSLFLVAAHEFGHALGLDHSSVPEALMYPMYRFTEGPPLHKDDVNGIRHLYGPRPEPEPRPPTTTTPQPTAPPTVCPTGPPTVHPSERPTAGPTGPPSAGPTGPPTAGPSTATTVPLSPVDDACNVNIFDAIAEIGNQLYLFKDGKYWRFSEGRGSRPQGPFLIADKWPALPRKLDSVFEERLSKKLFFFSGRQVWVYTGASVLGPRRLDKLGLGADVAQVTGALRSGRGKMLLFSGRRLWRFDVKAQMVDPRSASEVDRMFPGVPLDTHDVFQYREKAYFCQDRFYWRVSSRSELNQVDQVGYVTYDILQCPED
Sequence of 72 kDa type IV collagenase (Homo sapiens) (P08253 110-660 limits assumed): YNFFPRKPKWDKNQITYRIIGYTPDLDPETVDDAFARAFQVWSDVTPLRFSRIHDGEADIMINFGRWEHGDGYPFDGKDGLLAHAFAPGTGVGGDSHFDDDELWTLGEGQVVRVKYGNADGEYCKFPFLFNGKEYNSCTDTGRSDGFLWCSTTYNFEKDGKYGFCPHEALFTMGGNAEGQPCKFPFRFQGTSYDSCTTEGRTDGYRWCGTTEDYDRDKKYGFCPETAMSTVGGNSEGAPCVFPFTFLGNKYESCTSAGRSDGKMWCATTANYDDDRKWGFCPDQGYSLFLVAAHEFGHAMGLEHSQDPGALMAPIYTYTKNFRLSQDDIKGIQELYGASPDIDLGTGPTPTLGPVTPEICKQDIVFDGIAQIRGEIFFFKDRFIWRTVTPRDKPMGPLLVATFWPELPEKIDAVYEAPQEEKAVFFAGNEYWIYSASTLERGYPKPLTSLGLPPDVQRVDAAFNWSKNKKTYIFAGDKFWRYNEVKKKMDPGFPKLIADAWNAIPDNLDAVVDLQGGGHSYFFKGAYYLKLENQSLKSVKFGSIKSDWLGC
T1 sequence (Q969F8 whole entry): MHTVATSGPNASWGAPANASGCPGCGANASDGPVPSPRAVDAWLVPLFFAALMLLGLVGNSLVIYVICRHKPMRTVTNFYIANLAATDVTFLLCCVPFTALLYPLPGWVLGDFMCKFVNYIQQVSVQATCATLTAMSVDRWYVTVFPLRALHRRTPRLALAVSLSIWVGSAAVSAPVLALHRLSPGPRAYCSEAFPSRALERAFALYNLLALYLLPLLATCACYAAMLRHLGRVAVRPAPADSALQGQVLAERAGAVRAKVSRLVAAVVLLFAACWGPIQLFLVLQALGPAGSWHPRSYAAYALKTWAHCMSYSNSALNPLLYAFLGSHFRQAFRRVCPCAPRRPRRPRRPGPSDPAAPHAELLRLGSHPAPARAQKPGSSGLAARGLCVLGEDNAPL

CC(C)C/C(=C\[C@H](O)CNC(=O)[C@H](Cc1ccccc1)NC(=O)c1ccc(F)cc1)C(=O)N[C@@H](CCCN=C(N)N)C(=O)N[C@@H](Cc1c[nH]c2ccccc12)C(N)=O
half-life [1]: 1100 min

CC(C)C/C(=C\[C@H](O)CNC(=O)[C@H](Cc1ccccc1)NC(=O)c1ccc(F)cc1)C(=O)N[C@@H](CCCNC(=N)N)C(=O)N[C@@H](Cc1c[nH]c2ccccc12)C(N)=O
Activity [2]: 96.9% | Activity [3]: 103%

CC(C)C[C@H](C[C@H](O)CNC(=O)[C@H](Cc1ccccc1)NC(=O)c1ccc(F)cc1)C(=O)N[C@@H](CCCN=C(N)N)C(=O)N[C@@H](Cc1c[nH]c2ccccc12)C(N)=O
IC50 (KiSS-1 receptor [4]): 0.24 nM | half-life [1]: 35 min

CC(C)C[C@H](/C=C/CNC(=O)[C@H](Cc1ccccc1)NC(=O)c1ccc(F)cc1)C(=O)N[C@@H](CCCNC(=N)N)C(=O)N[C@@H](Cc1c[nH]c2ccccc12)C(N)=O
Activity [2]: 101% | Activity [3]: 101%

CC(C)C[C@@H](NC(=O)CNC(=O)[C@H](Cc1ccccc1)NC(=O)c1ccc(F)cc1)C(=O)N[C@@H](CCCNC(=N)N)C(=O)N[C@@H](Cc1c[nH]c2ccccc12)C(N)=O
IC50 (KiSS-1 receptor [4]): 240 nM | Ratio IC50 (KiSS-1 receptor [5]): 240

CC(C)C[C@H](NC(=O)CNC(=O)[C@H](Cc1ccccc1)NC(=O)c1ccc(F)cc1)C(=O)N[C@@H](CCCNC(=N)N)C(=O)N[C@@H](Cc1c[nH]c2ccccc12)C(N)=O
Ratio IC50 (KiSS-1 receptor [5]): 7.3

CC(C)C/C(=C\CCNC(=O)[C@H](Cc1ccccc1)NC(=O)c1ccc(F)cc1)C(=O)N[C@@H](CCCNC(=N)N)C(=O)N[C@@H](Cc1c[nH]c2ccccc12)C(N)=O
Activity [2]: 94.5% | half-life [1]: 52 min | Activity [3]: 98.9%

CC(C)C[C@H](NC(=O)CNC(=O)[C@H](Cc1ccccc1)NC(=O)c1ccc(F)cc1)C(=O)N[C@@H](CCCN=C(N)N)C(=O)N[C@@H](Cc1c[nH]c2ccccc12)C(N)=O
IC50 (KiSS-1 receptor [4]): 0.71 nM | EC50 (KiSS-1 receptor [6]): 0.45 nM | half-life [1]: 6.6 min

CC(C)C[C@@H](C[C@H](O)CNC(=O)[C@H](Cc1ccccc1)NC(=O)c1ccc(F)cc1)C(=O)N[C@@H](CCCNC(=N)N)C(=O)N[C@@H](Cc1c[nH]c2ccccc12)C(N)=O
Activity [2]: 99.3% | half-life [1]: 120 min | Activity [3]: 100%

CC(C)C/C(=C\[C@@H](O)CNC(=O)[C@H](Cc1ccccc1)NC(=O)c1ccc(F)cc1)C(=O)N[C@@H](CCCNC(=N)N)C(=O)N[C@@H](Cc1c[nH]c2ccccc12)C(N)=O
Activity [2]: 99.1% | half-life [1]: 60 min | Activity [3]: 104%

CC(C)C[C@H](CCCNC(=O)[C@H](Cc1ccccc1)NC(=O)c1ccc(F)cc1)C(=O)N[C@@H](CCCNC(=N)N)C(=O)N[C@@H](Cc1c[nH]c2ccccc12)C(N)=O
Activity [2]: 97.1% | half-life [1]: 45 min | Activity [3]: 102%

CC(C)C[C@@H](C[C@@H](O)CNC(=O)[C@H](Cc1ccccc1)NC(=O)c1ccc(F)cc1)C(=O)N[C@@H](CCCN=C(N)N)C(=O)N[C@@H](Cc1c[nH]c2ccccc12)C(N)=O
IC50 (KiSS-1 receptor [4]): 380 nM | half-life [1]: 470 min

CC(C)C[C@H](C[C@H](O)CNC(=O)[C@H](Cc1ccccc1)NC(=O)c1ccc(F)cc1)C(=O)N[C@@H](CCCNC(=N)N)C(=O)N[C@@H](Cc1c[nH]c2ccccc12)C(N)=O
Activity [2]: 98.7% | Activity [3]: 103%

CC(C)C[C@H](/C=C/CNC(=O)[C@H](Cc1ccccc1)NC(=O)c1ccc(F)cc1)C(=O)N[C@@H](CCCN=C(N)N)C(=O)N[C@@H](Cc1c[nH]c2ccccc12)C(N)=O
EC50 (KiSS-1 receptor [6]): 0.3 nM | half-life [1]: 38 min

CC(C)C[C@H](C[C@@H](O)CNC(=O)[C@H](Cc1ccccc1)NC(=O)c1ccc(F)cc1)C(=O)N[C@@H](CCCNC(=N)N)C(=O)N[C@@H](Cc1c[nH]c2ccccc12)C(N)=O
Activity [2]: 96.2% | half-life [1]: 54 min | Activity [3]: 109%

CC(C)C[C@@H](C[C@@H](O)CNC(=O)[C@H](Cc1ccccc1)NC(=O)c1ccc(F)cc1)C(=O)N[C@@H](CCCNC(=N)N)C(=O)N[C@@H](Cc1c[nH]c2ccccc12)C(N)=O
Activity [2]: 96.5% | Activity [3]: 108%

CC(C)C[C@H](NC(=O)CNC(=O)[C@H](Cc1ccccc1)NC(=O)[C@H](CO)NC(=O)[C@H](CC(N)=O)NC(=O)[C@H](Cc1c[nH]c2ccccc12)NC(=O)[C@H](CC(N)=O)NC(=O)[C@@H](N)Cc1ccc(O)cc1)C(=O)N[C@@H](CCCNC(=N)N)C(=O)N[C@@H](Cc1ccccc1)C(N)=O [KISSPEPTIN-10]
Stability (Serum): Unstable | IC50 (KiSS-1 receptor [4]): 0.07 nM
